The source made the active and inactive calls.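 How the source made its calls: active means membrane recruitment of a green fluorescent kinase sensor scored by eye at 30% or more; inactive means the rest.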
Biological target: G-protein coupled receptor 55 (Homo sapiens) (UniProt Q9Y2T6)
Assay: agonist-driven PKCbII translocation via GPR55 – imaging, HEK293, PKCbII-GFP, SAR follow-up (AID 463192)
Settings: HEK293 GPR55, PKCbII-GFP membrane recruitment imaging
In short: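 Material – HEK293 cells transiently expressing wild-type human GPR55 and PKC βII-GFP biosensor · Incubation – 15 min compound exposure at 37 °C · Technique – fluorescence microscopy of fixed cells, scored by eye · Evaluation – visual score (– to ++++) of PKC βII-GFP membrane translocation and blebbing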

Chain of G-protein coupled receptor 55 (Homo sapiens) (Q9Y2T6 whole entry, looked up): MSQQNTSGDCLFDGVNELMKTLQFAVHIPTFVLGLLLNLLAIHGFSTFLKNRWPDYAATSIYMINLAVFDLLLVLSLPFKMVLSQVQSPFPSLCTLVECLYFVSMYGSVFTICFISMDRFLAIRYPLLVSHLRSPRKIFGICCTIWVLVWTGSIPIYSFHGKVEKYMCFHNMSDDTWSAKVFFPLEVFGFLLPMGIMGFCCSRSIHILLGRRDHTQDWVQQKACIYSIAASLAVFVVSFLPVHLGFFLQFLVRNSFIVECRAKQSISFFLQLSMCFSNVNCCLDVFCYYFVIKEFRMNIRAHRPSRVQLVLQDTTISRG

outcome, active:
Cc1cccc(N2CCN(C(=O)c3cc(S(=O)(=O)N(C)C)ccc3N3CCCC3)CC2)c1C active; +++
COc1ccc(-c2csc(NC(=O)CSc3nnc4c(C)cc5ccccc5n34)n2)cc1 active; +++
Cc1occc1C(=O)Nc1ccc(OCc2ccccc2)cc1 active; +++
COc1ccccc1/C=C/C(=O)NC(=S)Nc1ccc(S(=O)(=O)N(C)c2ccccc2)cc1 active; +++
CN(C)S(=O)(=O)c1ccc(N2CCCC2)c(C(=O)N2CCN(c3ccc([N+](=O)[O-])cc3)CC2)c1 active; +++
CC(C)Oc1ccc(S(=O)(=O)N2CCOCC2)cc1NC(=O)c1ccc(N2CCCC2=O)cc1 active; +++
CCCN(CCC)Cc1c(C(=O)NN=Cc2c[nH]c3ccccc23)nnn1-c1nonc1N active; +++
COc1ccc(S(=O)(=O)N2CCOCC2)cc1NC(=O)c1cc2c(s1)CCCC2 active; +++
COc1ccc2cc(C)c3nnc(SCC(=O)Nc4nc(-c5ccc(F)cc5)cs4)n3c2c1 active; +++
